Among the data in ChEMBL document CHEMBL1287673, “Neo-tanshinlactone inspired synthesis, in vitro evaluation of novel substituted benzocoumarin derivatives as potent anti-breast cancer agents” (Bioorg Med Chem Lett, 2010) are IC50 and Activity values, retold here.

Active and inactive are the calls of the source. The calls are words filed in the database; no cut-off is given here. A value given as a limit tells only on which side of the number the result lay.

Data set [1] relates to MCF7. Description: Anticancer activity against human MCF7 cells expressing estrogen receptor by MTT assay. It counts as functional, cell-based. In general terms: Tetrazolium dyes change colour on reduction, which living cells bring about.
Data set [2] in a line: Cytotoxicity activity against Sprague-Dawley rat osteoblast cells at 10 uM by MTT assay. It counts as cell-based. The essentials:
(§1)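 Primary osteoblasts, 3 × 10³ cells/well, treated with 10 or 20 µM compound; viability and cell number read by MTT; n = 9.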

The subject of data set [3] is MCF7. Description: Induction of apoptosis in human MCF7 cells expressing estrogen receptor assessed as presence of nuclear fragmentation at 10 uM after 18 hrs by Hoechst 33342 staining. It counts as functional, cell-based. The essentials: (§2)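 MCF-7 at 70–80% confluence given 10 µM compound for 18 h in complete growth medium, then Hoechst 33342 stained and imaged with a ×40 objective. Apoptotic nuclei scored by shape and intensity and normalized to control; tamoxifen positive control.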

The test system of data set [4] is MCF7. Description: Induction of apoptosis in human MCF7 cells expressing estrogen receptor assessed as cytoplasmic condensation at 10 uM after 18 hrs by Hoechst 33342 staining. It counts as functional, cell-based. The essentials:
as §2

The subject of data set [5] is MCF7. Description: Induction of apoptosis in human MCF7 cells expressing estrogen receptor assessed as increase in caspase activity at 10 uM after 16 hrs. It is filed as functional, cell-based. The method, boiled down:
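1 × 10⁴ MCF-7 cells/well at 70–80% confluence grown 16 h, then 10 µM compound for 16 h. General (homogeneous) caspase activity read fluorometrically, excitation 465 nm, emission 520 nm; compared with negative control.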

Data set [6] is described as follows: Cytotoxicity activity against Sprague-Dawley rat osteoblast cells at 20 uM by MTT assay. It counts as cell-based. The essentials:
as §1

Data set [7] concerns MCF7. Kind of data set: Cell cycle arrest in human MCF7 cells expressing estrogen receptor assessed as accumulation at G1/G0 phase at 10 uM after 24 hrs using propidium iodide staining by flow cytometry. It counts as functional, cell-based. The method, boiled down:
(§3)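 MCF-7, 5 × 10⁵ cells/well at 70–80% confluence, serum-starved, then 10 µM compound for 24 h in phenol red-free medium. Cells fixed in 70% ethanol, rehydrated in PBS, and stained with PI (50 µg/ml) plus ribonuclease A (100 µg/ml). Flow cytometry gives % of cells in each cycle phase.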
For orientation: A flow cytometer gives signals particle by particle.

Data set [8] deals with MCF7. Kind of data set: Induction of apoptosis in human MCF7 cells expressing estrogen receptor assessed as presence of apoptotic body at 10 uM after 18 hrs by Hoechst 33342 staining. It is filed as functional, cell-based. The method, boiled down:
as §2

Data set [9] concerns MCF7. Description: Cytotoxicity against human MCF7 cells expressing estrogen receptor assessed as loss of cell viability at 10 uM after 16 hrs by MTT assay. It counts as functional, cell-based. The essentials:
(§4)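 1 × 10⁵ MCF-7 cells at 70–80% confluence exposed 16 h to increasing compound concentrations; growth inhibition read by MTT as percent (Total/Control); tamoxifen positive control; n = 9.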

The subject of data set [10] is MCF7. Description: Induction of apoptosis in human MCF7 cells expressing estrogen receptor at 10 uM after 24 hrs using annexin-V FITC and propidium iodide staining by flow cytometry. It is filed as functional, cell-based. The essentials:
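MCF-7 (5 × 10⁵ cells) at 70–80% confluence held 24 h in DMEM/10% FBS with or without 10 µM compound. Harvested, stained with Annexin-V-FITC and PI, and read by flow cytometry as % apoptotic (Annexin-positive/PI-negative) and necrotic (PI-positive) cells.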

The test system of data set [11] is MCF7. Kind of data set: Cytotoxicity against human MCF7 cells expressing estrogen receptor assessed as loss of cell viability after 16 hrs by MTT assay. It counts as functional, cell-based. The essentials: as §4
For data set [12], the system named is MCF7. Description: Cytotoxicity against human MCF7 cells expressing estrogen receptor assessed as loss of cell viability at 20 uM after 16 hrs by MTT assay. It is filed as functional, cell-based. The essentials: as §4
Data set [13] relates to MCF7. Description: Cell cycle arrest in human MCF7 cells expressing estrogen receptor assessed as accumulation at G2 phase at 10 uM after 24 hrs using propidium iodide staining by flow cytometry. It counts as functional, cell-based. The essentials:
as §3

For `CCN/C=C1C=C(/C=C/C(=O)c2ccc(O)cc2)c2c(ccc3c(C)cc(=O)oc23)C/1=O`, the IC50 in data set [1] came to 85 µM.
Compound `Cc1ccc(C(=O)/C=C/C2=CC(=C/NC(C)(C)C)/C(=O)c3ccc4c(C)cc(=O)oc4c32)cc1` yielded an IC50 in data set [1] of 97 µM.
Turning to `CCCCCCCN/C=C1/C=C(C=O)c2c(ccc3c(C)cc(=O)oc23)C1=O`, in data set [1], the IC50 was over 100 µM.
`CCN/C=C1C=C(/C=C/C(=O)c2ccc(C)cc2C)c2c(ccc3c(C)cc(=O)oc23)C/1=O` displayed an IC50 in data set [1] of over 100 µM.
The compound `COc1ccc(C(=O)/C=C/C2=CC(=C/NC(C)C)/C(=O)c3ccc4c(C)cc(=O)oc4c32)cc1` showed an IC50 in [1] of over 100 µM.
Same read-out and setting: under `CCN/C=C1C=C(/C=C/C(=O)c2ccc(C)cc2)c2c(ccc3c(C)cc(=O)oc23)C/1=O` stands over 100 µM; under `COc1ccc(C(=O)/C=C/c2cc(C=O)c(O)c3ccc4c(C)cc(=O)oc4c23)cc1`, over 100 µM; under `CCN/C=C1/C=C(C=O)c2c(ccc3c(C)cc(=O)oc23)C1=O`, over 100 µM.
Still for that read-out and setting: the result for `Cc1cc(=O)oc2c3c(ccc12)C(=O)/C(=C\NCCN1CCOCC1)C=C3C=O` reads over 100 µM; that for `Cc1cc(=O)oc2c3c(ccc12)C(=O)/C(=C\NC(C)C)C=C3C=O`, 130 µM.
Still for that read-out and setting: the result for `CCN/C=C1C=C(/C=C/C(=O)c2ccccc2)c2c(ccc3c(C)cc(=O)oc23)C/1=O` reads 87 µM.
Regarding `Cc1ccc(C(=O)/C=C/c2cc(C=O)c(O)c3ccc4c(C)cc(=O)oc4c23)c(C)c1`, the IC50 in [1] was over 100 µM.
Turning to `CCN/C=C1C=C(/C=C/C(=O)c2ccc(OC)cc2)c2c(ccc3c(C)cc(=O)oc23)C/1=O`, in [1], the IC50 worked out at 30 µM.
Same read-out and setting: the result for `CCCCN/C=C1C=C(/C=C/C(=O)c2ccc(C)cc2)c2c(ccc3c(C)cc(=O)oc23)C/1=O` reads over 100 µM; that for `Cc1cc(=O)oc2c3c(ccc12)C(=O)/C(=C\NC(C)(C)C)C=C3/C=C/C(=O)c1ccc(O)cc1`, over 100 µM; that for `CCCCN/C=C1C=C(/C=C/C(=O)c2ccc(OC)cc2)c2c(ccc3c(C)cc(=O)oc23)C/1=O`, 92 µM.
The same measure, in the same setting: the result for `CCCCN/C=C1C=C(/C=C/C(=O)c2ccc(C)cc2C)c2c(ccc3c(C)cc(=O)oc23)C/1=O` reads over 100 µM; that for `Cc1ccc(C(=O)/C=C/c2cc(C=O)c(O)c3ccc4c(C)cc(=O)oc4c23)cc1`, over 100 µM; that for `CC/C(=C(\c1ccccc1)c1ccc(OCCN(C)C)cc1)c1ccccc1` [TAMOXIFEN], 11.8 µM.
`CN/C=C1/C=C(C=O)c2c(ccc3c(C)cc(=O)oc23)C1=O`: the Activity result in data set [2] is “Non-toxic”; in data set [6], “Non-toxic”; in [9], “Toxic”; in data set [11] it was “Dose-dependent effect”. Besides, the result in data set [3], in data set [4], in [5], in [7], in data set [8] and in data set [10] was Active. In data set [1], this compound had an IC50 of 3.8 µM.
As to `Cc1cc(=O)oc2c1ccc1c(O)c(C=O)cc(/C=C/C(=O)c3ccccc3)c12`, the IC50 in data set [1] was over 100 µM.
On the same count and under the same terms, under `Cc1cc(=O)oc2c3c(ccc12)C(=O)/C(=C\NC(C)(C)C)C=C3C=O` stands 20 µM; under `Cc1cc(=O)oc2c3c(ccc12)C(=O)/C(=C\NC(C)C)C=C3/C=C/C(=O)c1ccc(O)cc1`, 32 µM; under `Cc1ccc(C(=O)/C=C/C2=CC(=C/NC(C)(C)C)/C(=O)c3ccc4c(C)cc(=O)oc4c32)c(C)c1`, over 100 µM.
`Cc1cc(=O)oc2c3c(ccc12)C(=O)/C(=C\NC(C)C)C=C3/C=C/C(=O)c1ccccc1`: in [1], the IC50 was over 100 µM.
In [1], `Cc1cc(=O)oc2c1ccc1c(O)c(C=O)cc(/C=C/C(=O)c3ccc(O)cc3)c12` had an IC50 of over 100 µM.
As for `CCCN/C=C1/C=C(C=O)c2c(ccc3c(C)cc(=O)oc23)C1=O`, the Activity entry was “Non-toxic” in [2], “Non-toxic” in data set [6], “Toxic” in data set [12] and “Dose-dependent effect” in [11]. In addition, the outcome in data set [3], in data set [4], in [5], in [7] and in [8] was Active. The compound also showed an IC50 in data set [1] of 7.9 µM.
In the case of `Cc1cc(=O)oc2c1ccc1c(O)cccc12`, in data set [1], the IC50 was over 100 µM.
The same measure, in the same setting: the result for `CCCCN/C=C1C=C(/C=C/C(=O)c2ccccc2)c2c(ccc3c(C)cc(=O)oc23)C/1=O` reads 100 µM.
Consider `CCCCN/C=C1/C=C(C=O)c2c(ccc3c(C)cc(=O)oc23)C1=O`, for which the Activity entry in data set [2] is “Non-toxic”; in data set [6], “Non-toxic”; in data set [11] it was “Dose-dependent effect”. Besides, the outcome in data set [3], in [4], in data set [5], in data set [8] and in data set [13] was Active. Besides, the midpoint of inhibition in data set [1], the IC50, lay at 6.5 µM.
Consider `Cc1cc(=O)oc2c3c(ccc12)C(=O)/C(=C\NC(C)(C)C)C=C3/C=C/C(=O)c1ccccc1`, for which the IC50 in data set [1] worked out at 92 µM.
Same read-out and setting: under `COc1ccc(C(=O)/C=C/C2=CC(=C/NC(C)(C)C)/C(=O)c3ccc4c(C)cc(=O)oc4c32)cc1` stands over 100 µM.
Still for that read-out and setting: the result for `Cc1cc(=O)oc2c1ccc1c(O)c(C=O)cc(C=O)c12` reads over 100 µM.
Consider `Cc1ccc(C(=O)/C=C/C2=CC(=C/NC(C)C)/C(=O)c3ccc4c(C)cc(=O)oc4c32)c(C)c1`, for which the IC50 in data set [1] was determined as 35 µM.
On to `CCCCN/C=C1C=C(/C=C/C(=O)c2ccc(O)cc2)c2c(ccc3c(C)cc(=O)oc23)C/1=O`, for which the IC50 in data set [1] came to 40 µM.
Still for that read-out and setting: the result for `Cc1ccc(C(=O)/C=C/C2=CC(=C/NC(C)C)/C(=O)c3ccc4c(C)cc(=O)oc4c32)cc1` reads 21 µM.

As a reminder, the IC50 is the concentration needed to halve the response being measured. Low readings indicate higher potency, high ones lower potency.
